Measurements gathered from unrelated publications.
Compare with care: the assays were run in different laboratories.
Target: Cytochrome P450 2C19 (CYP2C19, Homo sapiens, UniProt P33261)
Observed: enzyme activity
Action: inhibitor

For CCCN(CCC)CCc1cccc2c1CC(=O)N2, the IC50 was over 1000 µM (fluorescence).
With COc1ccc2c(Cc3ccccc3F)c3n(c(=O)c2c1OC)CCc1cc2c(cc1-3)OCO2 the IC50 was 4.7 µM.
With COC(=O)C1CCN(C(=O)c2ccc(N(Cc3ccccc3)Cc3cnc4nc(N)nc(N)c4n3)cc2)CC1 the IC50 was 0.195 µM (luciferase).
COc1ccc2[nH]c([S+]([O-])Cc3ncc(C)c(OC)c3C)nc2c1 (stereo not drawn) has an IC50 of 32 µM (fluorescence).
The IC50 of CCN(Cc1cnc2nc(N)nc(N)c2n1)c1ccc(C(=O)c2ccccc2)cc1 is reported as 0.282 µM (luciferase).
For COc1ccc2c(Cc3ccccc3F)c3[n+](cc2c1OC)CCc1cc2c(cc1-3)OCO2, the IC50 was over 10 µM.
With Cc1cc2c(F)c(Oc3ncnn4cc(OC[C@@H](C)O)c(C)c34)ccc2[nH]1 the IC50 was 3.64 µM (fluorescence; 15 min).
With CCC(C)(C)C(=O)O[C@H]1C[C@@H](C)C=C2C=C[C@H](C)[C@H](CC[C@@H](O)C[C@@H](O)CC(=O)O)[C@H]21 the IC50 was over 100 µM (fluorescence).
With C=CC(=O)Nc1cc(Nc2nccc(Nc3cc(Cl)c(F)cc3C(C)(C)O)n2)c(OC)cc1N1CC[C@@H](N(C)C)C1 the IC50 was over 30 µM (human, liver microsomes).
CC1=CC(=O)C(C(C)C)=CC1=O has an IC50 of 3.6 µM (fluorescence; pH 7.4).
C#CCN(Cc1cnc2nc(N)nc(N)c2n1)c1ccc(C(=O)N2CCC(C(=O)OC)CC2)cc1 has an IC50 of 9.77 µM (luciferase).
With COc1ccn2c(Nc3ccccc3F)c(-c3ccncn3)nc2c1 the IC50 was 0.93 µM.
